Here are results for 1 compound from article PMC9208026 (Journal of pharmacological sciences, 2022).

The structures appear in SMILES notation.

Experiment [1] relates to collagen-induced arthritis (CIA) joints. The experiment is described as follows: Histopathology study of limbs. In kind it is in vivo, DBA1 mice. The note with it: MTX 1.5 mg/kg i.p., CIA mice limbs, H&E, N = 4.
The subject of experiment [2] is bovine type II collagen antibody. The experiment is described as follows: Collagen antibody level in CIA mice serum. It counts as in vivo, DBA1 mice. Conditions: CIA mice serum at end of study, ELISA, N = 6. In outline:
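Serum came from CIA DBA1 mice (N = 6 per group) at the end of the study, spun at 10,000 rpm for 10 min, then cleared at 10,000 rpm for 3 min and diluted 1:40,000. Anti-bovine type II collagen ELISA: wells blocked 1 h at room temperature; standards and samples 2 h; secondary antibody 1 h; TMB 15 min; stopped and read at A450. Levels were taken from a standard curve; mean ± SEM.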
(In general: ELISA stands for enzyme-linked immunosorbent assay.)

For `CN(Cc1cnc2nc(N)nc(N)c2n1)c1ccc(C(=O)N[C@@H](CCC(=O)O)C(=O)O)cc1` [MTX, Methotrexate], the “histopathological changes (inflammation, synovial hyperplasia, cartilage/bone erosion)” value in experiment [1] is given as “reduced occurrence of the changes”. The “bovine collagen antibody level in serum compared to vehicle group” value in experiment [2] is listed as “lower”.
